Reference: ChEMBL document CHEMBL4359823, “Switching on the activity of 1,5-diaryl-pyrrole derivatives against drug-resistant ESKAPE bacteria: Structure-activity relationships and mode of action studies” (Eur J Med Chem, 2019)
Values after ≈ are worked out from the molar mass of the structure shown.

Key:
Type in all cases: functional
[1] = test system: Acinetobacter baumannii; experiment: Antibacterial activity against Acinetobacter baumannii ATCC 17978 measured after overnight incubation by microbroth dilution method
How it was run: (§1)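 Microbroth dilution MIC. Compound DMSO stocks were diluted in water as a 2-fold series. Overnight TSB cultures were back-diluted to OD 0.01 and mixed 1:1 with compound. Plates were incubated overnight at 37 °C. MIC was the lowest concentration without visible growth (<0.1 OD600), run in duplicate.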

[2] = test system: Klebsiella pneumoniae; experiment: Antibacterial activity against Klebsiella pneumoniae NCTC13368 measured after overnight incubation by microbroth dilution method; how it was run: as §1
[3] = test system: Staphylococcus aureus; experiment: Antibacterial activity against methicillin sensitive Staphylococcus aureus NCTC 6571 measured after overnight incubation by microbroth dilution method
How it was run: (§2)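 Microbroth dilution: DMSO stocks diluted in water, 2-fold series. Overnight TSB cultures back-diluted to OD 0.01 and mixed 1:1 with compound. Incubated overnight at 37 °C; MIC taken as lowest concentration without visible growth (<0.1 OD600). Run in duplicate; matching DMSO levels checked for effect on growth.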

[4] = test system: Enterococcus faecalis; experiment: Antibacterial activity against vancomycin sensitive Enterococcus faecalis NCTC775 measured after overnight incubation by microbroth dilution method; how it was run: as §2
[5] = test system: Klebsiella pneumoniae; experiment: Antibacterial activity against Klebsiella pneumoniae M6 measured after overnight incubation by microbroth dilution method; how it was run: as §1
[6] = test system: Pseudomonas aeruginosa; experiment: Antibacterial activity against Pseudomonas aeruginosa PAO1 measured after overnight incubation by microbroth dilution method; how it was run: as §1
[7] = test system: Acinetobacter baumannii; experiment: Antibacterial activity against Acinetobacter baumannii AYE measured after overnight incubation by microbroth dilution method; how it was run: as §1
[8] = test system: Escherichia coli; experiment: Antibacterial activity against Escherichia coli NCTC12923 measured after overnight incubation by microbroth dilution method; how it was run: as §1
[9] = test system: Staphylococcus aureus; experiment: Antibacterial activity against methicillin resistant Staphylococcus aureus NCTC13616 measured after overnight incubation by microbroth dilution method; how it was run: as §2
[10] = test system: Pseudomonas aeruginosa; experiment: Antibacterial activity against Pseudomonas aeruginosa NCTC13437 measured after overnight incubation by microbroth dilution method; how it was run: as §1
[11] = test system: Enterococcus faecalis; experiment: Antibacterial activity against vancomycin resistant Enterococcus faecalis NCTC12204 measured after overnight incubation by microbroth dilution method; how it was run: as §2
[12] = test system: Staphylococcus aureus; experiment: Antibacterial activity against methicillin resistant Staphylococcus aureus NCTC13277 measured after overnight incubation by microbroth dilution method; how it was run: as §2
[13] = test system: Enterococcus faecalis; experiment: Antibacterial activity against vancomycin resistant Enterococcus faecalis NCTC12201 measured after overnight incubation by microbroth dilution method; how it was run: as §2

Row | Compound | MIC [1] [µg/mL] | MIC [2] [µg/mL] | MIC [3] [µg/mL] | MIC [4] [µg/mL] | MIC [5] [µg/mL] | MIC [6] [µg/mL] | MIC [7] [µg/mL] | MIC [8] [µg/mL] | MIC [9] [µg/mL] | MIC [10] [µg/mL] | MIC [11] [µg/mL] | MIC [12] [µg/mL] | MIC [13] [µg/mL]
1 | Cc1c(CNC2CCC(NC(=N)N)CC2)cc(-c2ccc(Cl)cc2)n1-c1ccc([N+](=O)[O-])cc1 (centres undefined) | 64 (≈ 133 µM) | > 128 | 4 (≈ 8.32 µM) | 32 (≈ 66.5 µM) | > 128 | > 128 | > 128 | 64 (≈ 133 µM) | 8 (≈ 16.6 µM) | > 128 | 16 (≈ 33.3 µM) | 8 (≈ 16.6 µM) | 64 (≈ 133 µM)
2 | Cc1cc(CNCCCCCCCCNC(=N)N)c(C)n1-c1ccc(Cl)cc1 | 16 (≈ 39.6 µM) | > 128 | 4 (≈ 9.9 µM) | 8 to 16 (≈ 19.8 to 39.6 µM) | 128 (≈ 317 µM) | > 128 | 64 (≈ 158 µM) | 16 (≈ 39.6 µM) | 8 (≈ 19.8 µM) | 64 (≈ 158 µM) | 4 to 8 (≈ 9.9 to 19.8 µM) | 8 (≈ 19.8 µM) | 16 (≈ 39.6 µM)
3 | Cc1c(CNC2CCCCC2)cc(-c2ccc(Cl)cc2)n1-c1cccc(F)c1 | 128 (≈ 322 µM) | > 128 | 8 (≈ 20.2 µM) | 8 (≈ 20.2 µM) | > 128 | > 128 | 128 (≈ 322 µM) | > 128 | 8 (≈ 20.2 µM) | > 128 | 4 (≈ 10.1 µM) | 8 (≈ 20.2 µM) | 4 (≈ 10.1 µM)
4 | Cc1c(CNC2CCCCC2)cc(-c2ccc(Cl)cc2)n1-c1ccc(F)cc1 | 64 (≈ 161 µM) | > 128 | 8 (≈ 20.2 µM) | 4 (≈ 10.1 µM) | > 128 | > 128 | 128 (≈ 322 µM) | > 128 | 8 (≈ 20.2 µM) | > 128 | 4 (≈ 10.1 µM) | 8 (≈ 20.2 µM) | 4 (≈ 10.1 µM)
5 | Cc1c(CNC2CCCCCC2)cc(-c2ccc(Cl)cc2)n1-c1ccc(F)cc1 | > 128 | > 128 | 4 (≈ 9.73 µM) | 4 (≈ 9.73 µM) | > 128 | > 128 | 128 (≈ 311 µM) | 128 (≈ 311 µM) | 8 (≈ 19.5 µM) | > 128 | 2 (≈ 4.87 µM) | 4 (≈ 9.73 µM) | 4 (≈ 9.73 µM)
6 | Cc1c(CNC2CCCCC2)cc(-c2ccc(Cl)cc2)n1-c1ccccc1C(F)(F)F | > 128 | > 128 | 4 (≈ 8.95 µM) | 4 (≈ 8.95 µM) | > 128 | > 128 | 128 (≈ 286 µM) | > 128 | 8 (≈ 17.9 µM) | > 128 | 2 (≈ 4.47 µM) | 8 (≈ 17.9 µM) | 4 (≈ 8.95 µM)
7 | Cc1c(CNC2C3CC4CC(C3)CC2C4)cc(-c2ccc(Cl)cc2)n1-c1ccc(Cl)cc1 (centres undefined) | > 128 | > 128 | 4 (≈ 8.59 µM) | 4 (≈ 8.59 µM) | > 128 | > 128 | > 128 | > 128 | 4 (≈ 8.59 µM) | > 128 | 2 (≈ 4.3 µM) | 4 (≈ 8.59 µM) | 2 (≈ 4.3 µM)
8 | Cc1cc(CNC2CCCCC2)c(C)n1-c1ccc(Cl)cc1 | > 64 | > 64 | 64 (≈ 202 µM) | 32 (≈ 101 µM) | > 64 | > 64 | > 64 |  | 64 (≈ 202 µM) | > 64 | 16 (≈ 50.5 µM) | 64 (≈ 202 µM) | 32 (≈ 101 µM)
9 | Cc1c(CNC2CCCCC2)cc(-c2ccc(Cl)cc2)n1-c1ccc(Cl)cc1Cl | 128 (≈ 286 µM) | > 128 | 4 (≈ 8.93 µM) | 4 (≈ 8.93 µM) | > 128 | > 128 | > 128 | > 128 | 4 (≈ 8.93 µM) | > 128 | 2 (≈ 4.47 µM) | 4 (≈ 8.93 µM) | 4 (≈ 8.93 µM)
10 | Cc1c(CNC2CCC(N)CC2)cc(-c2ccc(Cl)cc2)n1-c1ccc(Cl)cc1 (centres undefined) | 16 (≈ 37.3 µM) | 32 (≈ 74.7 µM) | 8 (≈ 18.7 µM) | 8 (≈ 18.7 µM) | 16 (≈ 37.3 µM) | 32 (≈ 74.7 µM) | 32 (≈ 74.7 µM) | 8 (≈ 18.7 µM) | 8 (≈ 18.7 µM) | 32 (≈ 74.7 µM) | 4 (≈ 9.34 µM) | 8 (≈ 18.7 µM) | 8 (≈ 18.7 µM)
11 | Cc1ccc(C)c(-n2c(-c3ccc(Cl)cc3)cc(CNC3CCCCC3)c2C)c1 | 64 (≈ 157 µM) | > 128 | 4 (≈ 9.83 µM) | 4 (≈ 9.83 µM) | > 128 | > 128 | > 128 | > 128 | 4 (≈ 9.83 µM) | > 128 | 2 (≈ 4.91 µM) | 8 (≈ 19.7 µM) | 4 (≈ 9.83 µM)
12 | Cc1c(CNC2CCCCC2)cc(-c2ccc(C(C)(C)C)cc2)n1-c1ccc(Cl)cc1 | > 128 | > 128 | 4 (≈ 9.19 µM) | 4 (≈ 9.19 µM) | > 128 | > 128 | > 128 | > 128 | 4 (≈ 9.19 µM) | > 128 | 2 (≈ 4.6 µM) | 4 (≈ 9.19 µM) | 2 (≈ 4.6 µM)
13 | COc1ccc(-n2c(-c3ccc(Cl)cc3)cc(CNC3CCCCC3)c2C)cc1 | 128 (≈ 313 µM) | > 128 | 16 (≈ 39.1 µM) | 8 (≈ 19.6 µM) | > 128 | > 128 | > 128 | > 128 | 16 (≈ 39.1 µM) | > 128 | 8 (≈ 19.6 µM) | 16 (≈ 39.1 µM) | 8 (≈ 19.6 µM)
14 | Cc1c(CNC2CCC(O)CC2)cc(-c2ccc(Cl)cc2)n1-c1ccc(Cl)cc1 (centres undefined) | 64 (≈ 149 µM) | > 128 | 16 (≈ 37.3 µM) | 16 (≈ 37.3 µM) | > 128 | > 128 | 128 (≈ 298 µM) | > 128 | 16 (≈ 37.3 µM) | > 128 | 8 (≈ 18.6 µM) | 16 (≈ 37.3 µM) | 16 (≈ 37.3 µM)
15 | Cc1c(CNC(C)c2ccccc2)cc(-c2ccc(Cl)cc2)n1-c1ccc(Cl)cc1 (centres undefined) | > 128 | > 128 | 4 (≈ 9.19 µM) | 2 to 4 (≈ 4.59 to 9.19 µM) | > 128 | > 128 | > 128 | 16 to 128 (≈ 36.7 to 294 µM) | 4 (≈ 9.19 µM) | > 128 | 2 (≈ 4.59 µM) | 4 (≈ 9.19 µM) | 2 to 4 (≈ 4.59 to 9.19 µM)
16 | Cc1c(CNC2CCCCCC2)cc(-c2ccc(Cl)cc2)n1-c1ccc(Cl)cc1 | 64 (≈ 150 µM) | > 128 | 4 (≈ 9.36 µM) | 4 (≈ 9.36 µM) | > 128 | 128 (≈ 299 µM) | 128 (≈ 299 µM) | > 128 | 4 (≈ 9.36 µM) | 128 (≈ 299 µM) | 2 (≈ 4.68 µM) | 4 (≈ 9.36 µM) | 2 (≈ 4.68 µM)
17 | Cc1cc(CNCc2ccccc2)c(C)n1-c1ccc(Cl)cc1 |  |  | > 128 | > 128 |  |  |  |  | > 128 |  | 128 (≈ 394 µM) | > 128 | > 128
18 | Cc1c(CNC2CCCCC2)cc(-c2ccc(Cl)cc2)n1-c1ccc([N+](=O)[O-])cc1 | 128 (≈ 302 µM) | > 128 | 8 (≈ 18.9 µM) | 8 (≈ 18.9 µM) | > 128 | > 128 | 128 (≈ 302 µM) | > 128 | 16 (≈ 37.7 µM) | > 128 | 4 (≈ 9.44 µM) | 16 (≈ 37.7 µM) | 8 (≈ 18.9 µM)
19 | Cc1c(CNC2CCCCC2)cc(-c2ccc(Cl)cc2)n1-c1ccc(O)cc1 | 128 (≈ 324 µM) | > 128 | 32 (≈ 81 µM) | 64 (≈ 162 µM) | > 128 | > 128 | > 128 | > 128 | 8 to 64 (≈ 20.3 to 162 µM) | > 128 | 32 (≈ 81 µM) | 32 (≈ 81 µM) | 32 (≈ 81 µM)
